This note sets out measurements from ChEMBL document CHEMBL4513216, “Probing the Open Global Health Chemical Diversity Library for Multistage-Active Starting Points for Next-Generation Antimalarials” (ACS Infect Dis, 2020).

The nature of this series: Toxicity liver stage against HepG2, at 10uM. The format is cell-based. Also noted: test concentration 10 uM, cell line HepG2-A16-CD81EGFP. To be noted: human, HepG2-A16-CD81EGFP cells; read-out: INHIBITION
Summed up: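 Uninfected HepG2-A16-CD81EGFP cells, 3 × 10^3 per well, 1536-well, plated on prespotted compound at 10 μM final, parasite-free screening media added to match infected plates; puromycin 10 μM positive, DMSO 0.5% negative; run in parallel with 48 h PbLuc assay at 37 °C, 5% CO2; viability by CellTiter-Glo luminescence, normalized to controls.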
For the compound `Cn1cnnc1SCc1cc2c(cc1Cl)OCO2`, the cytotoxicity at 10 µM is 7.03%. In the case of `COCCN1CCCC12CCN(C(=O)CC1CCCC1)CC2` it was 5.47%; in that of `NC(=O)C1CCCN(C(=O)c2ccn(-c3ccc(F)cc3)n2)C1` (centres undefined), -3.63%; in that of `CCN1CC[C@@]2(C(=O)N(C)C)CCN(C(=O)NC(C)C)CC[C@@H]12`, -15.2%. In the case of `Cc1noc(C)c1CN(C)CCc1nc(-c2cccc(Cl)c2)no1` it was 16.6%. Next, `N#Cc1ccc(Oc2cc(F)c(CN3CCCC3)c(F)c2)nc1`: -8.74%; `N[C@@H]1c2ccccc2C2(CCN(C(=O)c3ccc(Cl)cn3)CC2)[C@H]1O`: -2.21%.

On to `Cc1nc(Cc2ccc(F)cc2)cc(C2COCCN2)n1` (centres undefined), for which the cytotoxicity at 10 µM was 3.44%.

Consider `COc1ccc(N2CCN(C(=O)c3cc(=O)c(OC)c[nH]3)CC2)cc1`, for which the cytotoxicity at 10 µM is -0.244%. Next, `CN(Cc1cccc(OC(F)(F)F)c1)C(=O)Cc1ccon1`: -9.61%; `CCOc1ccc(NC2CCN(C)C2=O)cn1` (centres undefined): -3.7%; `COCCN1C[C@@H]2[C@@H](OC)CCN(C(=O)Cc3ccsc3)[C@@H]2C1`: 7.68%.

`Cc1cnc(N2C(=O)CSC2c2ccc(N(C)C)cc2)s1` (centres undefined): the cytotoxicity at 10 µM came out at 6.07%.

Take `O=C(C1CCCO1)N1CCC(n2cc(-c3ccsc3)nn2)CC1` (centres undefined): the cytotoxicity at 10 µM was -4.18%.

For `O=C(c1ccoc1)N1CCOC2(COCCN(CC3CC3)C2)C1` (centres undefined), the cytotoxicity at 10 µM came to 7.57%. For `CC(C)(C)c1nc(NS(=O)(=O)c2ccc(F)cc2)no1`, the cytotoxicity at 10 µM is 4.71%. On to `CCc1ccccc1CNC(=O)NCc1cnn(C)c1`, for which the cytotoxicity at 10 µM was 2.14%. As for `c1cnn(CC2CN(Cc3noc(C4CC4)n3)CCO2)c1` (centres undefined), the cytotoxicity at 10 µM was -0.842%. In the case of `COc1ccc(F)cc1C(C(=O)O)N1CCCN(C2CCCC2)CC1` (centres undefined) it was -8.63%.

In the case of `CN(Cc1ccccc1)C(=O)CCN1CCC2(CC1)[C@H](O)C[C@@H]2O`, the cytotoxicity at 10 µM was -7.55%. In the case of `CN(CCc1ccc(F)cc1)Cc1nc2c(cnn2C)c(=O)[nH]1` it was -1.69%; in that of `CC(C)(C(=O)NCCS(N)(=O)=O)c1cccc(Br)c1`, -8.35%. Next, `CC1=N[C@@]2(CC[C@@H]3CNC[C@@H]32)C(=O)N1CC(C)C`: 2.98%; `N#Cc1ccc(CN2C[C@@H]3OCC(=O)N(CC(N)=O)[C@@H]3C2)cc1`: -1.51%.

As to `Cn1cc(C2CCCN2C(=O)CCCOc2ccc(F)cc2)cn1` (centres undefined), the cytotoxicity at 10 µM is -17.8%. As for `O=C1OCCN1CCS(=O)(=O)c1cccc(Cl)c1`, the cytotoxicity at 10 µM is -0.82%. Consider `COc1cccc2c1OCC(C(=O)N1CCSCC1)C2` (centres undefined), for which the cytotoxicity at 10 µM stood at 1.88%. For `COc1cccc(-c2cc(C(=O)N3N=C(C)CC3(O)C(F)F)[nH]n2)c1` (centres undefined), the cytotoxicity at 10 µM was 8.46%. Next, `CC(C)n1ccnc1C1CCN(Cc2ccc(Cl)s2)CC1`: -7.09%. In the case of `O=c1occ(CN2CCSCC2)c(O)c1CN1CCCC1` it was -7.03%; in that of `COc1nc2c(cc1C(=O)N1C[C@H](N)C[C@H]1C(=O)NC(C)C)CCC2`, -9.49%. In the case of `COCc1nc2ncc3c(=O)n(-c4ccc(OC)cc4)ccc3n2n1` it was 8.1%; in that of `COc1cccc(S(=O)(=O)N2CCn3cnc(COCC4CC4)c3C2)c1`, -18.9%; in that of `Cc1nc(CN2CCCC2Cn2cncn2)nc2ccccc12` (centres undefined), -1.63%. Consider `CC(O)CN1CCN(Cc2coc(-c3ccccc3)n2)CC1` (centres undefined), for which the cytotoxicity at 10 µM was -5.93%. In the case of `Cc1ccc(CN2CC[C@H]3[C@H]2CCN3S(=O)(=O)C2CC2)cc1` it was 10.2%; in that of `CCc1nc(CN2CCCC(N(C)Cc3cnn(C)c3)C2)no1` (centres undefined), -14.5%. In the case of `Cn1ccnc1CN1CCc2c(COCC3CC3)nn(C)c2C1`, the cytotoxicity at 10 µM came out at 8.68%.

For the compound `Cc1ccc(C)c(NC(=O)Cn2cc(I)cn2)c1`, the cytotoxicity at 10 µM is 7.72%.
